Hits are enriched below; roughly 2% of the tested compounds scored in any of these assays.
FLuc inh counter – inhibits firefly luciferase, flagging false hits in luciferase inhibition screens | P08659 | ATPLite firefly luciferase biochemical luminescence, 10 min | inhibition, % at 10 µM | actives 1.5% (n = 200,000) | AID 1006;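 active means inhibition above about 50% when tested at 10 µM, limit read from the data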
Target sequence (P08659 whole entry, looked up): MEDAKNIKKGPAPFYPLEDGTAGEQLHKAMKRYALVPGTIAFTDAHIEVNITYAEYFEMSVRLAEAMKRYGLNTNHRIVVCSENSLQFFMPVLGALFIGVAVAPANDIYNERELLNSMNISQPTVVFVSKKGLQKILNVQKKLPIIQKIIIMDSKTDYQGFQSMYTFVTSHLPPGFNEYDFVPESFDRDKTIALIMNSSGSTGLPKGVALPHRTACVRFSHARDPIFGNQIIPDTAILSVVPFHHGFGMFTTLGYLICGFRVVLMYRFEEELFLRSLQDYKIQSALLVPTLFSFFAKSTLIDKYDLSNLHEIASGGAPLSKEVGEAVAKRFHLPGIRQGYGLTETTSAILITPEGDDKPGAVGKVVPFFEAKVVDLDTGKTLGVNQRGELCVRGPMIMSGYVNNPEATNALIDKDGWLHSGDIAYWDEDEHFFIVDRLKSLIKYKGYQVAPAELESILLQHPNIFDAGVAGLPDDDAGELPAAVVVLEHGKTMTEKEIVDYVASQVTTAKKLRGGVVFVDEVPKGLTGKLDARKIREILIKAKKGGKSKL
PPC-1+TRAIL kill – kills PPC-1 cancer cells in the presence of TRAIL; PPC-1 cells + TRAIL, ATPLite viability luminescence; cell killing (% activity), % at 4 µM or 5 µM; actives 0.41% (n = 220,000); AID 1443;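 active means cell killing above 50% in the first pass at 4 µM, then a duplicate retest at 5 µM averaging 50% or more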;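 further: plate controls were cells with TRAIL plus DMSO for no effect and medium-only wells lacking cells for full effect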
TRAIL sens C8 – sensitizes caspase-8 expressing cells to TRAIL; NB7+C8 cells + TRAIL, ATPlite viability luminescence; inhibition (viability loss, TRAIL sensitization), % at 10 µM; actives 1% (n = 360,000); AID 624354;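 active means compounds causing at least 50% loss of cell viability in the single-dose screen, relative to plate controls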
FLuc stim CS – affects firefly luciferase, flagging false hits in luciferase stimulation screens | P08659 | ATPlite luciferase biochemical, luminescence, 10 min; 0 = ATP-free wells, 1 = DMSO control | activation factor at 10 µM | 200,000 tested, under 10 active | AID 1027;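 active means luciferase activation factor, scaled between plate controls, of at least 2 with compound at 10 µM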
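Assay system: Luciferase/luciferin detection reagent, cell-free biochemical luciferase assay / Read-out: luciferase activation / Benchmarks: No-ATP low control, compound-free enzyme-plus-ATP high control / Medium: PBS buffer for ATP / Detection: luminescence measurement of luciferase light output / Schedule: 10 min at ambient temperature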
HSP90 refold inh – blocks HSP90-mediated luciferase refolding in reticulocyte lysate; AID 1789; actives 0.91% (n = 290,000); Rabbit reticulocyte lysate, luciferase refolding luminescence, 3 h; inhibition, % at 5.6 µM;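 active means inhibition above the screen-wide mean plus 3 SD, computed separately per campaign, cut at about 16% in these data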;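 further: 0% = DMSO wells and 100% = 60 µM geldanamycin wells; inhibitors lower the luminescence because luciferase stays unfolded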
An asterisk follows results filed as active; · = no result given.

SMILES | FLuc inh counter | PPC-1+TRAIL kill | TRAIL sens C8 | FLuc stim CS | HSP90 refold inh
CC(C)C(=O)Nc1cccc(-c2nc3ccccc3c(=O)o2)c1 | 6 | 35 | 19 | 0.9 | 0
N#Cc1c(NC(=O)c2cccnc2)sc2c1CCC2 | 54* | 12 | 27 | 0.5 | 4
Cc1ccc2nc(NC(=S)NC(=O)c3cccs3)sc2c1 | 90* | 27 | 79* | 0.1 | 7
O=c1c2ccccc2cnn1-c1ccc2ccccc2c1 | 64* | 7 | 51* | 0.4 | 4
Cc1cc2ncc(-c3ccc(Cl)cc3)c(N)n2n1 | 58* | 28 | 35 | 0.4 | -2
COc1ccccc1C(=O)Nc1nc(-c2ccc(S(=O)(=O)N3CCOCC3)cc2)cs1 | -2 | 39 | 76* | 1 | 6
c1ccc(OCCn2c(-c3ccco3)nc3ccccc32)cc1 | -3 | 8 | 0 | 1 | -1
Cn1c(=O)c(C(=O)CCl)c(N)n(Cc2ccccc2)c1=O | -3 | 19 | 28 | 1 | 7
CC12CCC(=O)N1C(C(=O)Nc1nnc(SCc3ccccc3F)s1)CS2 (stereo not drawn) | · | · | -8 | · | -1
Cc1cc(C(=O)COC(=O)c2ccccc2O)c(C)n1CC1CCCO1 (stereo not drawn) | · | · | 87* | · | ·
COc1ccc(CN2C[C@@H](CO)O[C@@H](n3cnc4c(NC5CCC5)ncnc43)C2)cc1 | · | · | 7 | · | ·
COc1ccc(Nc2nnc(SCC(=O)Nc3ccc4[nH]c(=O)[nH]c4c3)s2)cc1 | 24 | 42 | 17 | 0.8 | 4
COc1cc(C(=O)Nc2ccc3c(c2)OCCO3)ccc1OC(F)F | 59* | 22 | 40 | 0.4 | -1
CCC(C)[C@H](NC(=O)C1(c2ccccc2)CCN(C(=O)OC(C)(C)C)CC1)C(=O)N[C@@H](C(=O)O)c1ccccc1 (stereo partly drawn) | · | · | 7 | · | -5
Cc1cnc2c(c1)C(=O)c1ccccc1-2 | · | · | 11 | · | 9
CNc1nc(-c2ccccc2)[n+](-c2ccc(C)cc2)s1 | 89* | 15 | -7 | 0.1 | 12
c1ccc(CNc2nc3ccccc3[nH]2)cc1 | 64* | 45 | 40 | 0.4 | -3
CCOC(=O)CSc1nc2cc(OC)ccc2cc1C#N | -1 | 42 | 67* | 1 | -3
Cc1nc2nc(-c3ccc(Cl)cc3)[nH]n2c(=O)c1C | 66* | 40 | · | 0.3 | 2
N#Cc1ccc2nc3c(nc2c1)CCCC3 | · | · | -3 | · | 3
O=C(Nc1ccccc1C(=O)N/N=C/c1ccc(F)cc1)c1ccccc1Br | 74* | 16 | 8 | 0.3 | 0
O=C1C2C3C=CC(CC3)C2C(=O)N1/N=C/c1ccc(O)cc1 (stereo not drawn) | 63* | 26 | 31 | 0.4 | -2
CCOc1ccc(/C=C2\CCC(C3CCCC3)C2=O)cc1 (stereo not drawn) | · | · | 8 | · | -4
Cc1ccccc1C(=O)N/N=C/c1ccccn1 | 54* | 24 | 38 | 0.5 | -1
CCOC(=O)c1ccc(N2C(=O)[C@@H](c3ccccc3)[C@H]2c2ccccc2)cc1 | · | · | 22 | · | ·
SMILES | FLuc inh counter | PPC-1+TRAIL kill | TRAIL sens C8 | FLuc stim CS | HSP90 refold inh
C/C(=N\OC(=O)c1ccc(Br)cc1)c1ccccn1 | 80* | 27 | -8 | 0.2 | -3
Cc1ccc(CCNC(=O)c2cc(S(=O)(=O)N3CCCCC3)c[nH]2)cc1 | · | · | 2 | · | 5
CC(C)C(=O)Nc1ccc(-c2nc3ccccc3c(=O)o2)cc1 | 90* | 31 | 48 | 0.1 | 3
CCc1cc2c(=O)[nH]c(-c3ccccn3)nc2s1 | 37 | 60* | 53* | 0.6 | 3
Cc1cnc(NC(=O)c2ccc3c(c2)OCCO3)s1 | · | · | 94* | · | ·
COc1ccc(C(C)(NC(C)=O)c2nc(-c3ccncc3)cs2)cc1 (stereo not drawn) | · | · | -6 | · | ·
CCc1ccc(NC(=O)c2cc(C)on2)cc1 | 61* | 17 | 26 | 0.4 | 16
CCOc1ccc(NC(=O)Nc2ccccc2SC)cc1 | 50* | 24 | 43 | 0.5 | -1
Cc1ccc(NC(=O)/C=C/c2ccco2)nc1 | 62* | 30 | 33 | 0.4 | 5
S=C(Nc1ccc(N2CCOCC2)cc1)Nc1ccc2snnc2c1 | -7 | 15 | 1 | 1.1 | 0
Cc1ccccc1N=C1SCCN1C(=O)CN1C(=O)NC2(CCCC2)C1=O | · | · | 3 | · | ·
Cc1ccoc1C(=O)Nc1ccc(CC(=O)O)cc1 | 57* | 38 | 29 | 0.4 | 5
CC1CC(c2ccccc2)NS(=O)(=O)O1 (stereo not drawn) | · | · | 8 | · | -2
C#CCN1C(=O)S/C(=C\c2ccc(-c3ccc(Cl)c(C(=O)O)c3)o2)C1=O | · | · | 11 | · | 23*
NS(=O)(=O)c1cc(C(=O)OCC(=O)c2ccc3c(c2)OCCO3)ccc1Cl | 92* | 7 | 22 | 0.1 | 1
Cc1c(C)c2cc(Cl)c(OCC(=O)Nc3ccccn3)cc2oc1=O | · | · | -7 | · | ·
CCn1c(=O)c2[nH]c(SC)nc2n(CC)c1=O | · | · | -6 | · | ·
CSCCC(NC(=O)c1ccc(Cl)c([N+](=O)[O-])c1)C(=O)N1CCN(C/C=C/c2ccccc2)CC1 (stereo not drawn) | · | · | 65* | · | ·
COc1cc2sc3ccc(C#CC4(O)CCCCC4)cc3c(=O)c2cc1OC | · | · | 75* | · | ·
COC(=O)Cc1c(C)nc2nc(-c3ccc(Cl)cc3)[nH]n2c1=O | 58* | 37 | 30 | 0.4 | 1
CCc1c(C)[nH]c2c(C)cccc2c1=O | 0 | 3 | 52* | 1 | 0
NNc1nc(-c2ccccc2)nc2sc3c(c12)CCCC3 | 84* | 21 | 64* | 0.2 | 8
CCN(CC)S(=O)(=O)c1ccc(Cl)c(C(=O)Nc2cc(C)nn2-c2ccccc2)c1 | -2 | 51* | 20 | 1 | 1
Fc1ccc(OCc2nc3ccccc3s2)cc1 | 64* | 22 | 26 | 0.4 | -2
COc1cc(NC(=O)/C=C/c2ccccc2[N+](=O)[O-])cc(OC)c1 | -1 | -7 | 1 | 1 | 1
SMILES | FLuc inh counter | PPC-1+TRAIL kill | TRAIL sens C8 | FLuc stim CS | HSP90 refold inh
CC(C)N(Cc1ccccc1)C(=O)COC(=O)c1cnc(Cl)c(Cl)c1 | · | · | 75* | · | ·
N#Cc1ccsc1NC(=O)COC(=O)C1=NNC(=O)CC1 | · | · | -12 | · | ·
CCCc1cc(=O)oc2cc(C)cc(OC(C)C(=O)NCC(O)c3ccccc3)c12 (stereo not drawn) | · | · | -29 | · | -1
CC(C)COP(=O)(c1ccc(N(C)C)cc1)C(O)c1ccc(N(C)C)cc1 (stereo not drawn) | · | · | 4 | · | 0
CCC(C)c1ccc(NC(=O)Nc2cccnc2)cc1 (stereo not drawn) | · | · | 49* | · | 0
O=C(NC1CCCCC1)C(c1cccc2ccccc12)n1c(=O)c(-c2ccco2)nc2ccccc21 (stereo not drawn) | · | · | -14 | · | ·
CC(/C=C1\SC(=O)N(CCCC(=O)O)C1=O)=C\c1ccccc1 | 10 | 23 | 12 | 0.9 | 37*
C#CCOCCOCCOCCNc1nc(N2CCN(C(=O)CCCCCCCCCCNC(=O)Cn3cc(C[C@@H](C)O)nn3)CC2)nc(N2CCN(C(=O)CCCCCCCCCCNC(=O)[C@H](CCCCN)n3cc(C[C@@H](C)CC)nn3)CC2)n1 | · | · | 86* | · | ·

Compound activity from PubChem BioAssay.
